Active and inactive are the calls of the source. No cut-off for these calls is given here.
Columns and labels:
[1] = test system: Nucleoside diphosphate kinase B (Homo sapiens), P22392 [F60A]; experiment: Binding affinity to N-terminal NT-647-NHS labeled NM23-H2 F60A mutant (unknown origin) up to 50 uM by SPR analysis
[2] = biological target: T1, Nucleoside diphosphate kinase B (Homo sapiens, UniProt P22392); experiment: Binding affinity to NM23-H2 in human SiHa cells assessed as disruption of protein interaction with c-myc G-quadruplex DNA by measuring decrease in c-MYC mRNA level after 9 hrs by RT-PCR analysis; type: cell-based
How it was run: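 SiHa cells treated at 0, 0.5, 1.0, 2.0 μM for 9 h; TRIzol RNA, 1.5 μg reverse-transcribed with oligo(dT); semiquantitative PCR, 30 cycles, 58 °C annealing; bands normalized to β-actin, untreated 100%; three repeats.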

SiHa [3] = experiment: Antiproliferative activity against human SiHa cells up to 100 hrs by real-time cellular activity assay; type: functional, cell-based
How it was run: (§1)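 Impedance-based real-time cell analysis at 37 °C, 5% CO2: 100 μL of 20 000 cells/mL added over medium background, settled 20 min, dosed after 24 h; read every 2 min for 2 h, then every 15 min to end; three repeats.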

SiHa [4] = experiment: Cell cycle arrest in human SiHa cells assessed as accumulation at G2/M phase at 2 uM after 48 hrs by propidium iodide staining based flow cytometry (reference value: 39 %); type: functional
How it was run: (§2)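 SiHa cells (2.0 × 10^5 per well) plated 24 h, then exposed to 2 μM compound or left untreated for 3, 6, 9, 12, 24, 36 or 48 h. Cells washed in PBS, fixed overnight in ice-cold 70% ethanol, treated with 20 μg/mL RNase A for 30 min at 37 °C, stained with PI, and read by flow cytometry at 488 nm. Phase percentages compared with untreated control; at least three experiments.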

SiHa [5] = experiment: Cell cycle arrest in human SiHa cells assessed as accumulation at S phase at 2 uM after 48 hrs by propidium iodide staining based flow cytometry (reference value: 13 %); type: functional; how it was run: as §2
SiHa [6] = experiment: Cell cycle arrest in human SiHa cells assessed as accumulation at G0/G1 phase at 2 uM after 9 hrs by propidium iodide staining based flow cytometry (reference value: 48 %); type: functional
How it was run: (§3)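 SiHa cells plated 24 h, treated at 2 μM for 3–48 h; fixed in ice-cold 70% ethanol overnight, RNase A 20 μg/mL 37 °C 30 min, PI-stained, flow cytometry at 488 nm; phase percentages quantified; at least three experiments.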

SiHa [7] = experiment: Cell cycle arrest in human SiHa cells assessed as accumulation at G2/M phase at 2 uM after 12 hrs by propidium iodide staining based flow cytometry (reference value: 39 %); type: functional; how it was run: as §3
[8] = biological target: T1, Nucleoside diphosphate kinase B; experiment: Binding affinity to N-terminal NT-647-NHS labeled NM23-H2 (unknown origin) after 30 mins by MST analysis
How it was run: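 NM23-H2 N-terminally labeled with RED-NHS dye (20 μM protein, 30 min dark, RT), free dye removed; 200 nM labeled protein with compound from 500 μM, 16 twofold steps, 30 min RT in 50 mM Tris-HCl pH 7.4, 150 mM NaCl, 10 mM MgCl2, 0.05% Tween-20; KD at half-plateau.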

SiHa [9] = experiment: Induction of apoptosis in human SiHa cells assessed as necrotic cells at 1 uM after 48 hrs by Annexin V-FITC/propidium iodide based flow cytometric analysis (reference value: 0.3%); type: functional
[10] = Antiproliferative activity against mouse primary mesangial cells at 4 uM up to 100 hrs by real-time cellular activity assay; type: cell-based; conditions: primary mesangial cell; how it was run: as §1
Mus musculus = experiment: Toxicity in BALB/C nude mouse xenografted with human SiHa cells assessed as discomfort at 2.5 to 5 mg/kg, ip administered daily after 3 weeks; type: organism-based; conditions: in vivo, 504 h
How it was run: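 SiHa cells implanted in the right armpit of BALB/c nu/nu mice. At approximately 50 mm3, mice randomized (n = 8/group) to vehicle, compound 2.5 or 5.0 mg/kg, or doxorubicin 1.0 mg/kg, given ip daily for 3 weeks. Body weight and signs of pain, distress or discomfort monitored; tumors excised and weighed. Data given as mean ± SEM, t test against vehicle.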

SiHa [11] = experiment: Antitumor activity against human SiHa cells xenografted in BALB/C nude mouse assessed as tumor growth inhibition at 2.5 to 5 mg/kg, ip administered daily; type: functional, organism-based; conditions: TDE = time-dependent effect
How it was run: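 SiHa cells implanted in the right armpit of BALB/C-nu/nu mice. At a tumour size of about 50 mm3, mice were randomised (n = 8/group) to vehicle, 2.5 or 5.0 mg/kg compound, or doxorubicin 1.0 mg/kg, given ip daily for 3 weeks. Tumour volume was followed, then tumours were excised and weighed and body weight recorded. Mean ± SEM, t test against vehicle.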

SiHa [12] = experiment: Induction of apoptosis in human SiHa cells assessed as necrotic cells at 0.5 uM after 48 hrs by Annexin V-FITC/propidium iodide based flow cytometric analysis (reference value: 0.3%); type: functional
SiHa [13] = experiment: Down regulation of CDK6 expression in human SiHa cells at 0.5 to 2 uM after 24 to 48 hrs by Western blot analysis; type: functional, cell-based
How it was run: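 SiHa cells (2.0 × 10^5) treated with compound at various concentrations for 24 or 48 h, then lysed at 4 °C. Protein measured by BCA; 30 μg run on 10% SDS-PAGE and transferred to nitrocellulose. Membranes blocked in 5% milk, probed with primary antibodies overnight at 4 °C, then HRP secondary for 2 h, and detected by chemiluminescence. Bands quantified by densitometry; at least three experiments.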

SiHa [14] = experiment: Antitumor activity against human SiHa cells xenografted in BALB/C nude mouse assessed as tumor growth inhibition at 2.5 mg/kg, ip administered daily after 3 weeks relative to control; type: functional; conditions: 504 h, read-out: TGI
[15] = Binding affinity to biotin-labeled 18-mer duplex DNA hairpin (unknown origin) at 40 uM after 30 mins by SPR analysis
SiHa [16] = experiment: Cell cycle arrest in human SiHa cells assessed as accumulation at S phase at 2 uM after 12 hrs by propidium iodide staining based flow cytometry (reference value: 13 %); type: functional; how it was run: as §2
[17] = biological target: Nucleoside diphosphate kinase B (Homo sapiens, UniProt P22392, H118F); experiment: Binding affinity to N-terminal NT-647-NHS labeled NM23-H2 H118F mutant (unknown origin) after 30 mins by MST analysis
[18] = Binding affinity to biotin-labeled Pu22 c-myc G-quadruplex DNA (unknown origin) at 40 uM after 30 mins by SPR analysis
SiHa [19] = experiment: Antitumor activity against human SiHa cells xenografted in BALB/C nude mouse assessed as tumor weight at 2.5 mg/kg, ip administered daily after 3 weeks (reference value: 511.6 mg); type: functional
SiHa [20] = experiment: Antiproliferative activity against human SiHa cells harboring NM23-H2 siRNA up to 2 uM after 24 hrs by real-time cellular activity assay; type: functional, cell-based
How it was run: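 SiHa cells precultured 24 h, transfected with 30 nM NM23-H2 siRNA for 6 h, dosed up to 2 μM 24 h after siRNA; growth followed by impedance-based real-time cell analysis.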

T1 sequence (P22392 whole entry): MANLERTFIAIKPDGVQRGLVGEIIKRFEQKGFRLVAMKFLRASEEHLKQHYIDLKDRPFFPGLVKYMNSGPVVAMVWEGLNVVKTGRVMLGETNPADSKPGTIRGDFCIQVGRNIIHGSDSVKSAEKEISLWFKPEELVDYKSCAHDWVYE
Sequence of Nucleoside diphosphate kinase B (Homo sapiens, UniProt P22392, H118F) (P22392 whole entry H118F): as the sequence (P22392 whole entry) above, with H118F counted along it
Sequence of Nucleoside diphosphate kinase B (Homo sapiens), P22392 [F60A] (P22392 whole entry F60A): as the sequence (P22392 whole entry) above, with F60A counted along it

What does the source list for `CN(C)CCCNc1cc2nc3n(c(=O)c2cc1F)CC/C3=C\c1ccc(OCc2ccccc2)cc1O`?
Activity [1]: inactive; Activity [2]: Dose-dependent effect; Activity (SiHa [3]): Dose-dependent effect; Activity (SiHa [4]): 0%; Activity (SiHa [5]): 0%; Activity (SiHa [6]): 67%; Activity (SiHa [7]): 27%; Kd [8]: 2000 nM; Activity (SiHa [9]): 1.3%; Activity [10]: Toxic; Activity (Mus musculus): Non-Toxic; TGI (SiHa [11]): Tde; Activity (SiHa [12]): 0.3%; Activity (SiHa [13]): Active; inhibition in vivo at 2.5 mg/kg (SiHa [14]): 48%; Activity [15]: inactive; Activity (SiHa [16]): 11%; Kd [17]: 7.7 µM; Activity [18]: inactive; Activity (SiHa [19]): 265.9 mg; Activity (SiHa [20]): inactive

From ChEMBL document CHEMBL4017489, “Design, Synthesis, and Evaluation of New Selective NM23-H2 Binders as c-MYC Transcription Inhibitors via Disruption of the NM23-H2/G-Quadruplex Interaction” (J Med Chem, 2017)
